In ChEMBL document CHEMBL3120104, “Discovery of the first C-nucleoside HCV polymerase inhibitor (GS-6620) with demonstrated antiviral response in HCV infected patients” (J Med Chem, 2014):
≈ marks a conversion by molar mass, not a printed value.

Key:
[1] = test system: Huh-7; experiment: Prodrug coversion in human HuH7 cells assessed as triphosphate formation at 10 uM after 24 hrs by liquid chromatography coupled with mass spectrometry; type: ADME, cell-based; details: huh-7, 24 h
How it was run: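 Huh-7 cells carrying the GT1b replicon, grown to confluency in 12-well plates (0.88 × 10⁶ cells/well). Exposed 24 h to 10 μM compound, then washed with ice-cold saline and extracted overnight in frozen 70% methanol. Dried extract resuspended in 1 mM ammonium phosphate pH 8.5. Triphosphate quantified by LC/triple-quadrupole MS.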

[2] = molecular target: DNA-directed RNA polymerase, mitochondrial (Homo sapiens) (UniProt O00411); experiment: Inhibition of mitochondrial RNA polymerase (unknown origin) assessed as inhibition of single nucleotide incorporation; details: concentration not given here
How it was run: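 Reactions started with 500 μM (final) natural NTP or NTP analog. Time-point aliquots were quenched in EDTA/formamide, heated to 65 °C, resolved on 20% polyacrylamide/8 M urea gels, and product formation quantified by phosphorimaging.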

[3] = test system: Hepatitis C virus; experiment: Antiviral activity against HCV genotype 1b infected in human HuH7 cells assessed as inhibition of viral replication after 3 days by luminescence assay; type: functional, organism-based, Hepacivirus hominis; details: Huh-7, 72 h
How it was run: (§1)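 Multiplex replicon assay carrying a renilla luciferase reporter, with stable GT1b, 1a and 2a replicons and chimeric 2b, 3a, 4a, 5a and 6a replicons. 2000 replicon cells/well in medium without Geneticin. Ten-step 1:3 serial dilutions, four replicates, 0.44% DMSO final. Incubated 3 days at 37 °C, 5% CO₂. Luminescence normalised to DMSO wells and to protease-inhibitor (ITMN-191) wells. EC50 from a four-parameter Hill fit.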

[4] = Metabolic stability in serum (unknown origin); type: ADME
[5] = test system: Hepatitis C virus; experiment: Antiviral activity against HCV genotype 2a; type: functional, organism-based, Hepacivirus hominis; details: pooled result: one value given for 8 cell lines, strains, targets or settings; how it was run: as §1
[6] = test system: Hepatitis C virus; experiment: Antiviral activity against HCV genotype 1 infected in human patient assessed as viral load reduction at 900 mg, bid relative to placebo; type: functional, Hepacivirus hominis
[7] = test system: Hepatitis C virus; experiment: Antiviral activity against HCV genotype 1 infected in human patient assessed as viral load reduction at 450 mg administered as solution bid relative to baseline control; type: functional, Hepacivirus hominis
How it was run: (§2)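 Randomized, double-blind, placebo-controlled, multiple-dose, dose-escalation trial in treatment-naive patients chronically infected with HCV genotype 1. Cohorts had eight active and two placebo subjects. Doses ran from 50 mg once daily to 900 mg BID, fed or fasted, for 5 days. Read-out was median viral load change (log10 IU/mL) from baseline.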

[8] = test system: Hepatitis C virus; experiment: Antiviral activity against HCV genotype 1 infected in human patient assessed as viral load reduction at 900 mg administered as tablet formulation bid for 5 days relative to baseline control; type: functional, Hepacivirus hominis; how it was run: as §2
[9] = test system: Homo sapiens; experiment: Toxicity in human patient infected with HCV genotype 1 administered twice a day for 5 days; type: organism-based; details: in vivo, 120 h
How it was run: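 Randomized, double-blind, placebo-controlled multiple-dose escalation in treatment-naive patients chronically infected with HCV genotype 1. Nine cohorts (8 active, 2 placebo each) received 50 mg once daily up to 900 mg BID, fed or fasted, for 5 days. Safety, tolerability and viral load were assessed.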

[10] = Oral absorption in beagle dog at 5 mg/kg, po by LC/MS/MS analysis; type: ADME, organism-based, Canis lupus familiaris; design: dose 5 mg/kg, route oral; details: in vivo
How it was run: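 Naive male beagle dogs were dosed once, orally at 5 mg/kg in EtOH/PEG 400/50 mM citrate buffer pH 4 (5/40/55), or intravenously at 0.5 mg/kg for reference. Plasma was sampled over 24 h and processed by acetonitrile precipitation. Bioavailability %F = AUC_po × Dose_iv / (AUC_iv × Dose_po).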

[11] = AUC (0 to infinity) in jagular vein cannulated beagle dog at 0.5 mg/kg, iv by LC/MS/MS analysis; type: ADME, organism-based, Canis lupus familiaris; design: time infinity, dose 0.5 mg/kg, route intravenous; details: plasma
How it was run: (§3)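 Naive male beagle dogs got a single intravenous infusion of 0.5 mg/kg in EtOH/PEG 400/water 5/20/75, adjusted to pH 4 with HCl. EDTA-K3 blood was collected over 24 h and plasma isolated. Plasma was precipitated with acetonitrile to a final 60%, filtered, dried, reconstituted in 20% acetonitrile and analysed.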

[12] = AUC (0 to infinity) in portal vein cannulated beagle dog at 0.5 mg/kg, iv by LC/MS/MS analysis; type: ADME, organism-based, Canis lupus familiaris; design: time infinity, dose 0.5 mg/kg, route intravenous; details: plasma; how it was run: as §3
[13] = Oral bioavailability in golden syrian hamster at 5 mg/kg; type: ADME, organism-based, Mesocricetus auratus; details: in vivo
[14] = test system: Syrian golden hamster; experiment: Cmax in golden syrian hamster assessed as liver triphosphate level at 5 mg/kg, po by LC/MS/MS analysis; type: ADME, organism-based, Mesocricetus auratus; design: dose 5 mg/kg, route oral; details: in vivo
How it was run: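 Groups of 12 Golden Syrian hamsters were dosed orally at 5 mg-equiv/kg. Vehicle was EtOH/PEG400/water buffered with 50 mM pH 4 citrate at 2.5 mg-equiv/mL. Liver was homogenized in four volumes of ice-cold 0.1% KOH/67 mM EDTA in 70% MeOH containing 0.25 μM Cl-ATP, then centrifuged, dried and reconstituted in 1 mM ammonium phosphate pH 7.0. Triphosphate was measured by LC/MS/MS, with endogenous ATP checked for sample stability.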

[15] = test system: Syrian golden hamster; experiment: Cmax in golden syrian hamster assessed as liver triphosphate level at 1 mg/kg, iv by LC/MS/MS analysis; type: ADME, organism-based, Mesocricetus auratus; design: dose 1 mg/kg, route intravenous; details: in vivo
How it was run: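 Golden Syrian hamsters in groups of 12, dosed iv at 1 mg-equiv/kg in EtOH/PEG400/water adjusted to pH 4 with HCl (0.5 mg-equiv/mL). Liver homogenised in ice-cold 70% MeOH with 0.1% KOH, 67 mM EDTA and 0.25 μM Cl-ATP internal standard, then centrifuged, dried and reconstituted. Triphosphate measured by LC/MS/MS; endogenous ATP checked for sample stability.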

[16] = Metabolic stability in human liver S9 fraction assessed as extraction at 2 uM after 90 mins by LC/MS/MS analysis; type: ADME, subcellular; details: read-out: Stability
How it was run: (§4)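 Compound at 2 μM was incubated with human intestinal or hepatic S9 fraction plus NADPH and UDPGA for 90 min at 37 °C. Time-point samples were quenched in aqueous acetonitrile/methanol with internal standard and analysed by LC/MS/MS. Half-life came from an exponential first-order fit, and hepatic extraction was predicted from half-life using the well-stirred model.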

[17] = Half life in human intestinal S9 fraction at 2 uM by LC/MS/MS analysis; type: ADME, Intestine; how it was run: as §4
[18] = Permeability across basolateral to apical side in human Caco2 cells at 10 uM after 1 to 2 hrs by LC/MS/MS analysis; type: ADME, cell-based; details: Caco-2, read-out: permeability
How it was run: (§5)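 Caco-2 monolayers were grown at least 21 days, and membrane integrity was checked by TEER after buffer equilibration. Test compound was dosed at 10 μM on the apical or basolateral side, in duplicate wells. Receiver samples at 1 and 2 h were precipitated with acetonitrile plus internal standard and run by LC/MS/MS.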

[19] = Permeability across apical to basolateral side in human Caco2 cells at 10 uM after 1 to 2 hrs by LC/MS/MS analysis; type: ADME, cell-based; details: Caco-2, read-out: permeability; how it was run: as §5
[20] = Aqueous solubility of the compound in phosphate buffer at pH 7 by reverse-phase UPLC-UV method; type: physicochemical
How it was run: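 Excess solid was suspended in pH 7 phosphate buffer at ambient temperature, sonicated, then stirred for at least 2 h. After centrifugation, the supernatant was quantified by reverse-phase UPLC-UV.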

[21] = Lipophilicity, log D of the compound by HPLC/UV method; type: physicochemical
How it was run: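 A 10 mM DMSO stock was diluted 1:100 into 1:1 acetonitrile/water, shaken 30 min, and analysed by HPLC/UV on a C18 column with 20 mM ammonium acetate/acetonitrile mobile phase.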

[22] = Cytotoxicity against human HuH7 cells after 3 days by fluorescence assay; type: cell-based; details: Huh-7 cells
How it was run: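 Huh-7 HCV replicon cells were seeded at 2000 cells/well in medium without Geneticin. Compounds were added as ten-point 1:3 DMSO dilutions in quadruplicate (final DMSO 0.44%), with […] as the 100% cytotoxicity control. After 3 days at 37 °C, cells were washed and given 400 nM calcein AM for 30 min at RT, and fluorescence read at ex 490/em 520 nm. Signal was normalized to DMSO and puromycin wells, and CC50 taken from a four-parameter Hill fit.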

[23] = test system: Hepatitis C virus; experiment: Selectivity ratio of EC50 for HCV harboring NS5B RNA dependent RNA polymerase S282T mutant to EC50 for wild-type HCV; type: functional, Hepacivirus hominis
[24] = Toxicity in dog after 7 days; type: organism-based, Canis lupus familiaris; details: in vivo
How it was run: (§6)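 Nonclinical 7-day toxicology study with daily dosing up to 300 mg/(kg day) in rats and up to 75 mg/(kg day) in dogs; NOAEL set from test-article related findings.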

[25] = Toxicity in rat after 7 days; type: organism-based; details: in vivo; how it was run: as §6
[26] = Efflux ratio of apparent permeability across human Caco2 cells at 100 uM; type: ADME, cell-based; details: Caco-2
How it was run: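 Caco-2 monolayers grown to confluence for at least 21 days; membrane integrity checked by TEER after equilibration in transport buffer. Compound added to apical or basolateral side (duplicate wells) to give forward and reverse permeability. Receiver samples taken at 1 and 2 h, acetonitrile-precipitated, and quantified by LC/MS/MS. Papp calculated from receiver slope, volume and monolayer area. Recovery also measured.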

[27] = Inhibition of HCV genotype 1b recombinant NS5B RNA dependent RNA polymerase using sshRNA as substrate incubated for 5 mins prior to compound addition measured after 90 mins in presence of [33P]GTP

Sequence of DNA-directed RNA polymerase, mitochondrial (Homo sapiens) (O00411 whole entry): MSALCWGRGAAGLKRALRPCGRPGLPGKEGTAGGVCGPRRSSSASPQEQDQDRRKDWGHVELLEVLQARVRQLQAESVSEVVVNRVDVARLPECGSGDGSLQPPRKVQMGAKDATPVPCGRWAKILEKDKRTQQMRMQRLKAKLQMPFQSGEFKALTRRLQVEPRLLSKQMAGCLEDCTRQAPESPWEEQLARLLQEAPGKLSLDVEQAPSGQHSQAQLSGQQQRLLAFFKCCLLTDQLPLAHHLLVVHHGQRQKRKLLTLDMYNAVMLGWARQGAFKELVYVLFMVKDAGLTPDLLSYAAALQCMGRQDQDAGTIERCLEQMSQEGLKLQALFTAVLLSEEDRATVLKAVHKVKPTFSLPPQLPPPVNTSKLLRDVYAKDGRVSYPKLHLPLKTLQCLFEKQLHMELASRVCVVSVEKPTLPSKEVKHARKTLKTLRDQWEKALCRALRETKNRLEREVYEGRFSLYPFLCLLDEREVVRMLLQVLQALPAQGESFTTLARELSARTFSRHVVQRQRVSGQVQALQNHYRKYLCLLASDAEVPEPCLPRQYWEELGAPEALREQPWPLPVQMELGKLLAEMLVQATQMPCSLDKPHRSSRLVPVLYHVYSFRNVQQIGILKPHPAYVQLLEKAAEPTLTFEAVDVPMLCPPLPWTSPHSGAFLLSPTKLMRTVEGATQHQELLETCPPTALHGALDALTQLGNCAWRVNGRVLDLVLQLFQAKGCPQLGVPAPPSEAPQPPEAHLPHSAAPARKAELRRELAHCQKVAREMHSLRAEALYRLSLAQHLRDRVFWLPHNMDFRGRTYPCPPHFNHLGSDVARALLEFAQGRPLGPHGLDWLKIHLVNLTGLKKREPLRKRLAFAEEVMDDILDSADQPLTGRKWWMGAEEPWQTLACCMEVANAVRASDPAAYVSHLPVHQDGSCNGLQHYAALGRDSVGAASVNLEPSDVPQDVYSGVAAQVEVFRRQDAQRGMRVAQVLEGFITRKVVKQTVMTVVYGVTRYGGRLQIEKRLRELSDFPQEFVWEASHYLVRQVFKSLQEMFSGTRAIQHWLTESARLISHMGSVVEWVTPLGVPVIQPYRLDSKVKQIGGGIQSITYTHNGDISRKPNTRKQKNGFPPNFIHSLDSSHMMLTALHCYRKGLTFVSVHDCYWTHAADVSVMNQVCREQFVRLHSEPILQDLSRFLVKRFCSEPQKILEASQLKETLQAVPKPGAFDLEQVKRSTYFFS

SMILES: C[C@@]1(O)[C@H](O)[C@@H](CO)O[C@@]1(C#N)c1ccc2c(N)ncnn12
- Drug metabolism [1]: < 0.5 µM
- inhibition [2]: 0.03%
- EC50 [3]: > 89 µM

SMILES: CC(C)OC(=O)[C@H](C)N[P@](=O)(OC[C@H]1O[C@@](C#N)(c2ccc3c(N)ncnn23)[C@](C)(O)[C@@H]1OC(=O)C(C)C)Oc1ccccc1 [GS-6620]
- Stability [4]: Stable
- EC50 [5]: 0.068 µM
- Activity [6]: 1.14 log10IU/ml
- Activity [7]: 1.63 log10IU/ml
- Activity [8]: 1.73 log10IU/ml
- MTD [9]: 900 mg

SMILES: CCC(CC)COC(=O)[C@H](C)NP(=O)(OC[C@H]1O[C@@](C#N)(c2ccc3c(N)ncnn23)[C@](C)(O)[C@@H]1O)Oc1ccccc1 (some centres not stated)
- Fa [10]: 7.9%
- AUC(0-inf) [11]: 0.02 µM·h
- AUC(0-inf) [12]: 0.21 µM·h
- bioavailability [13]: 5.4%
- Cmax [14]: 2.26 µM
- Cmax [15]: 8.33 µM
- hepatic extraction ratio at 1.5 h, 2 µM [16]: 0.97
- half-life at 2 µM [17]: 1.23 h
- Papp B→A at 10 µM [18]: 7.2 ×10⁻⁶ cm/s
- Papp A→B at 10 µM [19]: 0.36 ×10⁻⁶ cm/s
- solubility [20]: 1.8 µg/mL (≈ 2.92 µM)
- logD [21]: 2.7
- CC50 at 72 h [22]: 35 µM
- EC50 [3]: 0.44 µM

SMILES: CC(C)OC(=O)[C@H](C)NP(=O)(OC[C@H]1O[C@@](C#N)(c2ccc3c(N)ncnn23)[C@](C)(O)[C@@H]1OC(=O)C(C)C)Oc1ccccc1 (some centres not stated)
- Stability [4]: Stable
- Ratio EC50 [23]: >95
- NOAEL at 168 h [24]: > 75 mg/kg/day
- NOAEL at 168 h [25]: > 300 mg/kg/day
- efflux ratio at 100 µM [26]: < 2
- Fa [10]: 88%
- Cmax [14]: 3.67 µM
- Cmax [15]: 4.5 µM
- logD [21]: 2.9
- CC50 at 72 h [22]: 47 µM
- EC50 [3]: 0.61 µM

SMILES: C[C@@]1(c2ccc3c(N)ncnn23)O[C@H](CO)[C@@H](O)[C@@]1(C)O
- inhibition [2]: 0.08%
- EC50 [3]: > 89 µM
- IC50 [27]: 55 µM
